Calls of active or inactive are those of the source.
Experiments:
[1] = system: Mus musculus; assay: Cataleptic activity in ip dosed C57BL/6J mouse measured after 60 mins; type: organism-based; conditions: in vivo, 1 h
Method in brief: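 Male C57BL/6J mice, n = 8–10/treatment/time-point, front paws placed on a 2.5 mm horizontal bar with rear paws on the bench, tested at baseline and then injected with vehicle, haloperidol (0.01–10 mg/kg) or test agent (0.01–30 mg/kg). Separate groups were scored at 60 min as time until paw removal, with a 60 s cut-off.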

[2] = target: 5-hydroxytryptamine receptor 2B (Homo sapiens, UniProt P41595); assay: Agonist activity at recombinant human 5HT2B receptor expressed in Flp-In-293 cells assessed as calcium flux at 10 uM by FLIPR assay relative to 5-HT; type: functional, cell-based
5-hydroxytryptamine receptor 2B, sequence (P41595 whole entry): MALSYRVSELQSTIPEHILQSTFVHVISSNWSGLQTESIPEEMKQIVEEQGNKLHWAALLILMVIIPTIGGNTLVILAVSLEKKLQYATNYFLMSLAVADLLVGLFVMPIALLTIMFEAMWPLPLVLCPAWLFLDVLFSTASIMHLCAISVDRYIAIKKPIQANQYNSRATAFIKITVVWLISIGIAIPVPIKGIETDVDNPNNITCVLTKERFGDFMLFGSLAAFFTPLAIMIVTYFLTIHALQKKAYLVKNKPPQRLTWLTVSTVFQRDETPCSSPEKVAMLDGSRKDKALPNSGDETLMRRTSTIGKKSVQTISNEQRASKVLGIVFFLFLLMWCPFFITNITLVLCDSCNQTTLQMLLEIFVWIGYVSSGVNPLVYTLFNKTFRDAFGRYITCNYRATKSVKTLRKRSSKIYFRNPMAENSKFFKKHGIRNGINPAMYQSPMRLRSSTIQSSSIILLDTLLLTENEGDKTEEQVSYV

[3] = target: D(2) dopamine receptor (Homo sapiens, UniProt P14416); assay: Binding affinity to human dopamine D2 receptor by radioligand binding assay
D(2) dopamine receptor, sequence (P14416 whole entry): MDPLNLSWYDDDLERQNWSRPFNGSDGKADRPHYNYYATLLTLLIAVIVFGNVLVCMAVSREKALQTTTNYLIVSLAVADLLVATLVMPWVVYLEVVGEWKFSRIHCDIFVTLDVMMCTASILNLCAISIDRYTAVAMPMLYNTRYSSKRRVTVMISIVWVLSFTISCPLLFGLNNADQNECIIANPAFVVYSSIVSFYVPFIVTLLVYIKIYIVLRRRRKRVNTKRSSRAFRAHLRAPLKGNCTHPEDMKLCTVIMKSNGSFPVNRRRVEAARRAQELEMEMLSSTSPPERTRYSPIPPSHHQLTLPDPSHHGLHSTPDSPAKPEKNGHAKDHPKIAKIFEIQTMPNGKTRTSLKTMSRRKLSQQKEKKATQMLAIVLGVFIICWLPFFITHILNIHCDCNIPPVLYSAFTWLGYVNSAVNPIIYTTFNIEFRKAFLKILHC

[4] = target: D(3) dopamine receptor (Homo sapiens, UniProt P35462); assay: Binding affinity to dopamine D3 receptor (unknown origin) by radioligand binding assay
D(3) dopamine receptor, sequence (P35462 whole entry): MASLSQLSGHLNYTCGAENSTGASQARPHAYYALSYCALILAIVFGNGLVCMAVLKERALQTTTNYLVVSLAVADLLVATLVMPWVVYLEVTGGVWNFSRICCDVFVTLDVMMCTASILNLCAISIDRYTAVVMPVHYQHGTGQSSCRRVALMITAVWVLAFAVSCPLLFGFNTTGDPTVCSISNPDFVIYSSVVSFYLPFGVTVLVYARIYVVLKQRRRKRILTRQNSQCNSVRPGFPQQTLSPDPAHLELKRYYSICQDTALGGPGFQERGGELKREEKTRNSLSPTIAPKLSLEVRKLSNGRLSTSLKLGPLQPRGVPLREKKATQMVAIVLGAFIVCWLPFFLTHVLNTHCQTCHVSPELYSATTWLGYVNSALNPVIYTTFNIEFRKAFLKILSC

[5] = target: T1, 5-hydroxytryptamine receptor 1A (Homo sapiens, UniProt P08908); assay: Binding affinity to human 5HT1A receptor by radioligand binding assay
T1 sequence (P08908 whole entry): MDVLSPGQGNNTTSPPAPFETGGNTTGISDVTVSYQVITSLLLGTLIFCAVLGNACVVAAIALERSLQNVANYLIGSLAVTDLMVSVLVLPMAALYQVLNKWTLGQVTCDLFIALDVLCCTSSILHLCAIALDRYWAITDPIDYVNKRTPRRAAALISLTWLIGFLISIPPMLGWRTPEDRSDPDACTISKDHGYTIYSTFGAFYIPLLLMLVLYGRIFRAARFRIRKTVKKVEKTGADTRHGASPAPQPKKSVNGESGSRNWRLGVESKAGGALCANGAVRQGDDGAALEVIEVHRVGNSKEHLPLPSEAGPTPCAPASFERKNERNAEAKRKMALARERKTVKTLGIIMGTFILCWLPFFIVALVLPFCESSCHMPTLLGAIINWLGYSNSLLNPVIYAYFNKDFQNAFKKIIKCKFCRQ

[6] = target: T2, Muscarinic acetylcholine receptor M5 (Homo sapiens, UniProt P08912); assay: Binding affinity to human muscarinic acetylcholine M5 receptor by radioligand binding assay
T2 sequence (P08912 whole entry): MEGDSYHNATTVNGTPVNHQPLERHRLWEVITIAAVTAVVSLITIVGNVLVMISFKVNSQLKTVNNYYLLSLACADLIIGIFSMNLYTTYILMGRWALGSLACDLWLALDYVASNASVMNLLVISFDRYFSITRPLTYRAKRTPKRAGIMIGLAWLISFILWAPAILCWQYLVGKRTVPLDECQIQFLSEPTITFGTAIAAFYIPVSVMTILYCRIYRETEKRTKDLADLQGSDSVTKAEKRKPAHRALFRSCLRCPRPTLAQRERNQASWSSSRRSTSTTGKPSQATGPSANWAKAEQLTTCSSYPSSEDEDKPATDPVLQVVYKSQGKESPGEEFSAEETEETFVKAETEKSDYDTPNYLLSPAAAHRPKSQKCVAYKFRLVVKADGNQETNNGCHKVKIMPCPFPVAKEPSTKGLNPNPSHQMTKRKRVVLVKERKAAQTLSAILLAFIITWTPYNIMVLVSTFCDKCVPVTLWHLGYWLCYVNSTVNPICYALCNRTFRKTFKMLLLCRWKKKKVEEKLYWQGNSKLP

[7] = target: T3, Alpha-2C adrenergic receptor (Homo sapiens, UniProt P18825); assay: Binding affinity to human alpha-2C adrenergic receptor by radioligand binding assay
T3 sequence (P18825 whole entry): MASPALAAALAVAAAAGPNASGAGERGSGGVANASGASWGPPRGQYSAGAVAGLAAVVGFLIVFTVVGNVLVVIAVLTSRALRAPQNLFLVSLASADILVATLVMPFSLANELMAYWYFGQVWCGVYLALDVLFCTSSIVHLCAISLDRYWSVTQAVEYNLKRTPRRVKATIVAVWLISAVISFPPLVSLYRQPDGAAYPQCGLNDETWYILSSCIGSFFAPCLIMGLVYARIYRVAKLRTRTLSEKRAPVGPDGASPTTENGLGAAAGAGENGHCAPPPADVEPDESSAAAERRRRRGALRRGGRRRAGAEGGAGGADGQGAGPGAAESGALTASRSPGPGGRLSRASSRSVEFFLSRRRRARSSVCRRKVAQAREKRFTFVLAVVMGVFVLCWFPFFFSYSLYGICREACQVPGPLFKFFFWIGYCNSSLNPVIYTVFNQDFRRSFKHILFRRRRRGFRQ

[8] = system: Mus musculus; assay: Cataleptic activity in C57BL/6J mouse at 0.01 to 30 mg/kg, ip measured after 60 mins; type: ADME, organism-based; conditions: in vivo, 1 h
[9] = target: Sodium-dependent serotonin transporter (Homo sapiens, UniProt P31645); assay: Binding affinity to human SERT by radioligand binding assay
Sodium-dependent serotonin transporter, sequence (P31645 whole entry): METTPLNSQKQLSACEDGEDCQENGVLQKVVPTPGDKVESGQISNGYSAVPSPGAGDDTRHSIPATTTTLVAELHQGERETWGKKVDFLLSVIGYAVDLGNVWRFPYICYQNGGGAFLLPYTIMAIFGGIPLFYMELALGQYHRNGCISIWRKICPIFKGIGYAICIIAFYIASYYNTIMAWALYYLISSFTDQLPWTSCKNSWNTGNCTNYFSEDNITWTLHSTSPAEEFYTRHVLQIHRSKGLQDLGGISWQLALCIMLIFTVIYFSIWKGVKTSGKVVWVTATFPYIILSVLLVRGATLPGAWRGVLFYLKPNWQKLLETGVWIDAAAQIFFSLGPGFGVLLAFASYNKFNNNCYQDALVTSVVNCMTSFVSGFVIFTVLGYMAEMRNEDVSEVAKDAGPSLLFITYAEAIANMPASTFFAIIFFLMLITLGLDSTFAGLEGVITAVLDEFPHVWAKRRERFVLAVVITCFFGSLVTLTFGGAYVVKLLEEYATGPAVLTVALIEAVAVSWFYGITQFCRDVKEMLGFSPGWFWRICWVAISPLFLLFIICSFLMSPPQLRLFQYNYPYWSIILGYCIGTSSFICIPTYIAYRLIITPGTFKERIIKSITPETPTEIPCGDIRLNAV

[10] = target: 5-hydroxytryptamine receptor 6 (Homo sapiens, UniProt P50406); assay: Binding affinity to human 5HT6 receptor by radioligand binding assay
5-hydroxytryptamine receptor 6, sequence (P50406 whole entry): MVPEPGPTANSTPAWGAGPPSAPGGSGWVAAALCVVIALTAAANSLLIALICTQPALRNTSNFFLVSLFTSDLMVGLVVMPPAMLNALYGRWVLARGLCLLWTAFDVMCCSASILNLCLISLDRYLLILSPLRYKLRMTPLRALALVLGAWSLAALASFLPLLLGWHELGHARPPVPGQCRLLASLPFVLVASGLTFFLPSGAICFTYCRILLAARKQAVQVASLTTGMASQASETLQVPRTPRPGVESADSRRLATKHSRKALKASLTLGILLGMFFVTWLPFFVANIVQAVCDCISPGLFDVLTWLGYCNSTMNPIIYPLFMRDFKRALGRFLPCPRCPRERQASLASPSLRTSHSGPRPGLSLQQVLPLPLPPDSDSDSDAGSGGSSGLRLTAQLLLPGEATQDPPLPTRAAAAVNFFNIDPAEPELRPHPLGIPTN

[11] = Binding affinity to sigma 2 receptor (unknown origin) by radioligand binding assay; parameters: species or system Homo sapiens
[12] = target: Histamine H2 receptor (Homo sapiens, UniProt P25021); assay: Binding affinity to histamine H2 receptor (unknown origin) by radioligand binding assay
Histamine H2 receptor, sequence (P25021 whole entry): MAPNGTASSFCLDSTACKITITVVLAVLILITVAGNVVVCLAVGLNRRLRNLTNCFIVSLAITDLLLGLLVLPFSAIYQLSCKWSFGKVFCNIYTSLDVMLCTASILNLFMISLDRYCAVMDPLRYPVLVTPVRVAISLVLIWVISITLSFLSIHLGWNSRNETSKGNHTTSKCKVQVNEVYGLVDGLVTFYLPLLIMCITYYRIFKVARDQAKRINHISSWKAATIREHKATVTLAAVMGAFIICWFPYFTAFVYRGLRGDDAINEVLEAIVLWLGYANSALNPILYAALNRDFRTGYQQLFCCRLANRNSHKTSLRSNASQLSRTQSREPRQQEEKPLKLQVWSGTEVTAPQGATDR

[13] = target: Beta-2 adrenergic receptor (Homo sapiens, UniProt P07550); assay: Binding affinity to human beta-2 adrenergic receptor by radioligand binding assay
Beta-2 adrenergic receptor, sequence (P07550 whole entry): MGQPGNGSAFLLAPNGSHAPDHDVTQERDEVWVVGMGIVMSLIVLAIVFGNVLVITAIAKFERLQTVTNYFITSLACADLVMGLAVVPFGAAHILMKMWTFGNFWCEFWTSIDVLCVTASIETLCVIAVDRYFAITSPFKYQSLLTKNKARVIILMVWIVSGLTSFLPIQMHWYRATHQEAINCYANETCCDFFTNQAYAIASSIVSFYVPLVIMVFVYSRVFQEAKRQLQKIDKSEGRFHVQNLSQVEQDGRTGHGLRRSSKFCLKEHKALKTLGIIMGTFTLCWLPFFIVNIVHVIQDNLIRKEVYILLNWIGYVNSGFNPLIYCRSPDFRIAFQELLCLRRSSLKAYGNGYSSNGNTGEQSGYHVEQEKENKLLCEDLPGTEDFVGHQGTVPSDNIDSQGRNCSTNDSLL

[14] = target: T4, Alpha-2A adrenergic receptor (Homo sapiens, UniProt P08913); assay: Binding affinity to human alpha-2A adrenergic receptor by radioligand binding assay
T4 sequence (P08913 whole entry): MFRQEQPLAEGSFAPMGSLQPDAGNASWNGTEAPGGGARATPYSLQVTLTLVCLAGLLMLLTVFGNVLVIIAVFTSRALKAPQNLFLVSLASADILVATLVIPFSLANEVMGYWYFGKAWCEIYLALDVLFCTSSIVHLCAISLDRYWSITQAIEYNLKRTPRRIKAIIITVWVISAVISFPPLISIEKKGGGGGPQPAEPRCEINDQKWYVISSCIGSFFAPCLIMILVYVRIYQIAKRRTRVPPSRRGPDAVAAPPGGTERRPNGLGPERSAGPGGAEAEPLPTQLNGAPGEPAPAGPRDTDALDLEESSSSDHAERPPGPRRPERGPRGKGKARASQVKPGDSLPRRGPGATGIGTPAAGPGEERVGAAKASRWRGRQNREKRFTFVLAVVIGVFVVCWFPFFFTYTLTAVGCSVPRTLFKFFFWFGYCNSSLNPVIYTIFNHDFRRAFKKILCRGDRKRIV

[15] = target: T5, D(4) dopamine receptor (Homo sapiens, UniProt P21917); assay: Binding affinity to human dopamine D4 receptor by radioligand binding assay
T5 sequence (P21917 whole entry): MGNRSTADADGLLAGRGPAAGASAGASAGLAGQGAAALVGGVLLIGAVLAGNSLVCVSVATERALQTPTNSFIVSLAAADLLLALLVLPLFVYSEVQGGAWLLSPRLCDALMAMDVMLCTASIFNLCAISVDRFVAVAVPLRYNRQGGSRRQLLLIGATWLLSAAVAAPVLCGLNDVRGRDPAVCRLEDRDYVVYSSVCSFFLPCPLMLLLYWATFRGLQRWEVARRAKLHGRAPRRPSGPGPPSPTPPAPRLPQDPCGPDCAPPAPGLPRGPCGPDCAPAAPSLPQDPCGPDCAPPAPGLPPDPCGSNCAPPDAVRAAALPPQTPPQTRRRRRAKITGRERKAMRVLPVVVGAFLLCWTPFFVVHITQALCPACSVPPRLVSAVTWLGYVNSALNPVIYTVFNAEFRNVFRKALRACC

[16] = target: 5-hydroxytryptamine receptor 7 (Homo sapiens, UniProt P34969); assay: Binding affinity to human 5HT7 receptor by radioligand binding assay
5-hydroxytryptamine receptor 7, sequence (P34969 whole entry): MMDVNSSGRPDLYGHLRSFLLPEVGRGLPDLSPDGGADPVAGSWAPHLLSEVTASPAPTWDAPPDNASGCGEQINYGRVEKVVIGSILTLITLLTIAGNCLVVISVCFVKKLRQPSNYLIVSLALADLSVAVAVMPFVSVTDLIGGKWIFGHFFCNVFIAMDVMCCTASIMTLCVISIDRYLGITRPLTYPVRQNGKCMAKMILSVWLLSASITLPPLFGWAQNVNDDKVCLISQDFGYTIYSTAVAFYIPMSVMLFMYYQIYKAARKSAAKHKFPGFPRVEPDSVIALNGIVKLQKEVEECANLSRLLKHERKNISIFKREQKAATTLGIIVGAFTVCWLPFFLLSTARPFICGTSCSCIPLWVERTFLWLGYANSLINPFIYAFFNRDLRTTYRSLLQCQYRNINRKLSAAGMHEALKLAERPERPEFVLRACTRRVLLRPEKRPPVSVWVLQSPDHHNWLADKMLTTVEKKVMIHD

[17] = system: Mus musculus; assay: Cognitive enhancing effect in NR1-KD mouse hypoglutamatergic model of schizophrenia assessed as reduction in duration of object exploration during testing at 0.5 to 1 mg/kg, ip administered for 30 mins measured for 3 days relative to wild type mouse; type: functional, organism-based
Method in brief: (§1)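 Three daily 5-min trials: empty-chamber acclimation, two identical objects, then 24 h later one familiar plus one novel object (long-term memory). Sessions video-recorded; time spent investigating objects scored at training and testing.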

[18] = system: Mus musculus; assay: Cognitive enhancing effect in NR1-KD mouse hypoglutamatergic model of schizophrenia at 0.5 to 1 mg/kg, ip administered for 30 mins measured for 3 days by novel object recognition memory test; type: functional, organism-based; method in brief: as §1
[19] = system: Mus musculus; assay: Effect on 120 dB acoustic stimulus-induced pulse-only response in C57BL/6J mouse at 4 mg/kg, ip administered for 10 mins followed by AMPH challenge; type: functional, organism-based
Method in brief: (§2)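 Adult male C57BL/6 mice, n = 8–11/group, given vehicle or 0.5–4 mg/kg, then vehicle or 3 mg/kg amphetamine 10 min later. After 10 min acclimation in a startle chamber, 42 trials were run: 18 pulse-only (120 dB), 18 prepulse-pulse (4, 8, 12 dB prepulses) and 6 null. Peak startle (arbitrary units) was taken within 65 ms of pulse onset.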

[20] = system: Mus musculus; assay: Suppression of AMPH-stimulated hyperlocomotion in C57BL/6J mouse assessed as reduction in distance travelled in open field at 5 to 30 mg/kg, ip administered for 15 mins followed by AMPH challenge measured after 105 mins; type: functional, organism-based
Method in brief: (§3)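 Mice, n = 7–10/treatment, injected with vehicle or 2–30 mg/kg and placed in an open field monitored by infrared beams. After 15 min baseline, they were given vehicle or 3 mg/kg d-amphetamine and recorded for a further 105 min. Distance travelled was taken in 5-min bins or as a cumulative value over 15 min baseline plus 75 min post-amphetamine.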

[21] = system: Mus musculus; assay: Effect on 120 dB acoustic stimulus-induced pulse-only response in C57BL/6J mouse at 4 mg/kg, ip administered for 10 mins; type: functional, organism-based; method in brief: as §2
[22] = system: Mus musculus; assay: Suppression of AMPH-stimulated hyperlocomotion in C57BL/6J mouse assessed as reduction in distance travelled in open field at 2 mg/kg, ip administered for 15 mins followed by AMPH challenge measured after 105 mins; type: functional, organism-based; method in brief: as §3
[23] = system: Mus musculus; assay: Cognitive enhancing effect in NR1-KD mouse hypoglutamatergic model of schizophrenia assessed as reduction in duration of object exploration during training at 0.5 to 1 mg/kg, ip administered for 30 mins measured for 3 days relative to wild type mouse; type: functional, organism-based; method in brief: as §1
[24] = system: Mus musculus; assay: Attenuation of novel object recognition memory in wild type mouse assessed as decrease in preference for novel object at 1 mg/kg, ip administered for 30 mins measured for 3 days; type: functional, organism-based; method in brief: as §1
[25] = system: Mus musculus; assay: Increase in AMPH-disrupted 4 to 12 dB prepulse inhibition in C57BL/6J mouse at 4 mg/kg, ip administered for 10 mins followed by AMPH challenge; type: functional, organism-based; method in brief: as §2
[26] = system: Mus musculus; assay: Restoration of AMPH-disrupted 4 to 12 dB prepulse inhibition in C57BL/6J mouse at 0.5 to 1 mg/kg, ip administered for 10 mins followed by AMPH challenge; type: functional, organism-based; method in brief: as §2
[27] = system: Mus musculus; assay: Reduction in 120 dB acoustic stimulus-induced pulse-only response in C57BL/6J mouse at 0.5 to 2 mg/kg dose followed by AMPH challenge; type: functional, organism-based; method in brief: as §2
[28] = system: Mus musculus; assay: Increase in AMPH-disrupted 4 to 12 dB prepulse inhibition in C57BL/6J mouse at 2 mg/kg administered for 10 mins followed by AMPH challenge; type: functional, organism-based; method in brief: as §2

SMILES: O=C(CCCN1CCC(O)(c2ccc(Cl)cc2)CC1)c1ccc(F)cc1 [HALOPERIDOL]
- Activity [1]: Dose-dependent effect

SMILES: C=CCOc1cc(F)c(F)cc1C1CC1CN (single isomer, unassigned; (-))
- Emax [2]: < 15%

SMILES: C=CCOc1cc(F)c(F)cc1C1CC1CN.Cl (single isomer, unassigned; (+))
- Ki [3]: 4900 nM
- Ki ([4]; read-out: Ki): 201 nM
- Ki ([4]; read-out: pKi (converted)): 195 nM
- Ki ([5]; read-out: Ki): 750 nM
- Ki ([5]; read-out: pKi (converted)): 933 nM
- Ki [6]: 2840 nM
- Ki [7]: 278 nM
- Activity [8]: Non-toxic
- Ki [9]: 1260 nM
- Ki ([10]; read-out: Ki): 111 nM
- Ki ([10]; read-out: pKi (converted)): 115 nM
- Ki [11]: 2110 nM
- pKi [11]: 5.68
- Ki [12]: 3390 nM
- Ki [13]: 807 nM
- Ki ([14]; read-out: Ki): 661 nM
- Ki ([14]; read-out: pKi (converted)): 166 nM
- Ki [15]: 1680 nM
- Ki ([16]; read-out: Ki): 1270 nM
- Ki ([16]; read-out: pKi (converted)): 1020 nM

SMILES: C=CCOc1cc(F)c(F)cc1C1CC1CN (single isomer, unassigned; (+))
- Activity [17]: Active
- Activity [18]: Active
- Activity [19]: inactive
- Activity [20]: Dose-dependent effect
- Activity [21]: inactive
- Activity [22]: inactive
- Activity [23]: Active
- Activity [24]: Active
- Activity [25]: inactive
- Activity [26]: Active
- Activity [27]: Active
- Activity [28]: Active
